Source: ChEMBL document CHEMBL1149771, “Antimicrobial studies of 2,4-dichloro-5-fluorophenyl containing oxadiazoles” (2008)
In brackets after ≈: the same amount, converted by molar mass.

Key:
Format in all cases: functional
[1] = test system: Pseudomonas aeruginosa; experiment: Antibacterial activity against Pseudomonas aeruginosa ATCC 27853 at 37 degC after 24 hrs by broth dilution method; details: ATCC 27853, 24 h
In short: (§1)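 Broth dilution MIC. Nutrient broth held two-fold serial dilutions of compound and was inoculated with about 5 × 10⁵ c.f.u. of actively dividing bacteria. Cultures ran 24 h at 37 °C, with growth checked visually and spectrophotometrically. MIC was the lowest concentration arresting growth. Ciprofloxacin was the standard.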

[2] = test system: Staphylococcus aureus; experiment: Antibacterial activity against Staphylococcus aureus ATCC 25923 at 37 degC after 24 hrs by broth dilution method; details: ATCC 25923, 24 h; in short: as §1
[3] = test system: Talaromyces marneffei; experiment: Antifungal activity against Penicillium marneffei at 37 degC after 3 to 4 days by agar […] method
In short: (§2)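 Agar well diffusion for fungi, compounds in DMSO. Sabouraud agar was adjusted to pH 5.7 and lawned with a saline spore suspension (a loopful in 3 ml). Plates were dried 1 h at 37 °C, then wells were punched. Incubation was 3–4 days at 37 °C, with controls in triplicate. Inhibition zones were measured against controls, with griseofulvin as standard.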

[4] = test system: Pseudomonas aeruginosa; experiment: Antibacterial activity against Pseudomonas aeruginosa ATCC 27853 at 37 degC after 24 hrs by disc diffusion method
In short: (§3)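 Disc diffusion on nutrient agar. Plates were spread with 1–2 × […] c.f.u./ml inoculum (0.5 McFarland). Sterile 6.25 mm filter-paper discs were soaked in a known concentration of compound and placed on the agar. Plates were inverted and incubated 24 h at 37 °C. Inhibition zones (mm) were read against solvent and growth controls, with ciprofloxacin as reference.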

[5] = test system: Staphylococcus aureus; experiment: Antibacterial activity against Staphylococcus aureus ATCC 25923 at 37 degC after 24 hrs by disc diffusion method; in short: as §3
[6] = test system: Staphylococcus aureus; experiment: Antibacterial activity against Staphylococcus aureus ATCC 25923 at 35 degC after 18 to 24 hrs
In short: (§4)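 Bactericidal endpoint (MBC) taken from the broth-dilution MIC tubes. 0.1 ml from each tube was spread on agar plates and c.f.u. counted after 18–24 h. MBC was the lowest concentration completely killing the bacteria.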

[7] = test system: Candida albicans; experiment: Antifungal activity against Candida albicans at 37 degC after 3 to 4 days by agar dilution method; details: for Activity: in the assay text read “agar diffusion method” for “agar dilution method”; in short: as §2
[8] = test system: Candida albicans; experiment: Antifungal activity against Candida albicans at 35 degC after 48 hrs
In short: (§5)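 Fungicidal endpoint (MFC). 0.1 ml from each broth-dilution tube was spread on agar plates and c.f.u. counted after 48 h at 35 °C. MFC was the lowest concentration killing 99.9% of the inoculum.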

[9] = test system: Candida albicans; experiment: Antifungal activity against Candida albicans at 35 degC after 48 hrs by broth dilution method
In short: (§6)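 Fungal MIC by broth dilution. Two-fold serial dilutions of compound in nutrient broth were inoculated with about 1.6 × 10⁴–6 × 10⁴ c.f.u./ml. Incubation was 48 h at 35 °C. MIC was the lowest concentration arresting fungal growth.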

[10] = test system: Trichophyton mentagrophytes; experiment: Antifungal activity against Trichophyton mentagrophytes at 35 degC after 48 hrs by broth dilution method; in short: as §6
[11] = test system: Escherichia coli; experiment: Antibacterial activity against Escherichia coli ATCC 25922 at 37 degC after 24 hrs by broth dilution method; details: ATCC 25922, 24 h; in short: as §1
[12] = test system: Talaromyces marneffei; experiment: Antifungal activity against Penicillium marneffei at 35 degC after 48 hrs by broth dilution method; in short: as §6
[13] = test system: Escherichia coli; experiment: Antibacterial activity against Escherichia coli ATCC 25922 at 37 degC after 24 hrs by disc diffusion method; in short: as §3
[14] = test system: Aspergillus fumigatus; experiment: Antifungal activity against Aspergillus fumigatus at 35 degC after 48 hrs; in short: as §5
[15] = test system: Klebsiella pneumoniae; experiment: Antibacterial activity against Klebsiella pneumoniae ATCC 25922 at 37 degC after 24 hrs by disc diffusion method; in short: as §3
[16] = test system: Talaromyces marneffei; experiment: Antifungal activity against Penicillium marneffei at 35 degC after 48 hrs; in short: as §5
[17] = test system: Trichophyton mentagrophytes; experiment: Antifungal activity against Trichophyton mentagrophytes at 37 degC after 3 to 4 days by agar dilution method; details: in the assay text read “agar diffusion method” for “agar dilution method”; in short: as §2
[18] = test system: Aspergillus fumigatus; experiment: Antifungal activity against Aspergillus fumigatus at 37 degC after 3 to 4 days by agar […] method; in short: as §2
[19] = test system: Aspergillus fumigatus; experiment: Antifungal activity against Aspergillus fumigatus at 35 degC after 48 hrs by broth dilution method; in short: as §6
[20] = test system: Klebsiella pneumoniae; experiment: Antibacterial activity against Klebsiella pneumoniae ATCC 25922 at 37 degC after 24 hrs by broth dilution method; details: recultured, in the assay text read “Klebsiella pneumoniae (recultured)” for “Klebsiella pneumoniae ATCC 25922”; in short: as §1
[21] = test system: Trichophyton mentagrophytes; experiment: Antifungal activity against Trichophyton mentagrophytes at 35 degC after 48 hrs; in short: as §5
[22] = test system: Pseudomonas aeruginosa; experiment: Antibacterial activity against Pseudomonas aeruginosa ATCC 27853 at 35 degC after 18 to 24 hrs; in short: as §4
[23] = test system: Klebsiella pneumoniae; experiment: Antibacterial activity against Klebsiella pneumoniae ATCC 25922 at 35 degC after 18 to 24 hrs; details: recultured, in the assay text read “Klebsiella pneumoniae (recultured)” for “Klebsiella pneumoniae ATCC 25922”; in short: as §4
[24] = test system: Escherichia coli; experiment: Antibacterial activity against Escherichia coli ATCC 25922 at 35 degC after 18 to 24 hrs; in short: as §4

Row | Compound | MIC [1] [µg/mL] | MIC [2] [µg/mL] | inhibition zone (IZ) [4] [mm] | inhibition zone (IZ) [5] [mm] | MBC [6] [µg/mL] | MFC [8] [µg/mL] | MIC [9] [µg/mL] | MIC [10] [µg/mL] | MIC [11] [µg/mL] | MIC [12] [µg/mL] | inhibition zone (IZ) [13] [mm] | MFC [14] [µg/mL] | inhibition zone (IZ) [15] [mm] | MFC [16] [µg/mL] | MIC [19] [µg/mL] | MIC [20] [µg/mL] | MFC [21] [µg/mL] | MBC [22] [µg/mL] | MBC [23] [µg/mL] | MBC [24] [µg/mL] | further results
1 | Fc1cc(-c2nnc(COc3ccccc3Cl)o2)c(Cl)cc1Cl | 12.5 (≈ 33.5 µM) | 12.5 (≈ 33.5 µM) | 15 | 15 | 50 (≈ 134 µM) | 50 (≈ 134 µM) | 25 (≈ 66.9 µM) | 12.5 (≈ 33.5 µM) | 6.25 (≈ 16.7 µM) | > 100 | 18 | 12.5 (≈ 33.5 µM) | 12 | > 100 | 6.25 (≈ 16.7 µM) | 25 (≈ 66.9 µM) | 50 (≈ 134 µM) | 25 (≈ 66.9 µM) | 50 (≈ 134 µM) | 12.5 (≈ 33.5 µM) | Activity [3]: >100 µg/mL; inhibition zone (IZ) [7]: 10 mm; inhibition zone (IZ) [17]: 12 mm; inhibition zone (IZ) [18]: 19 mm
2 | Cc1cc(Cl)ccc1OCc1nnc(-c2cc(F)c(Cl)cc2Cl)o1 | 6.25 (≈ 16.1 µM) | 6.25 (≈ 16.1 µM) | 29 | 20 | 6.25 (≈ 16.1 µM) | 6.25 (≈ 16.1 µM) | 6.25 (≈ 16.1 µM) | 6.25 (≈ 16.1 µM) | 6.25 (≈ 16.1 µM) | 6.25 (≈ 16.1 µM) | 24 | 6.25 (≈ 16.1 µM) | 19 | 6.25 (≈ 16.1 µM) | 6.25 (≈ 16.1 µM) | 6.25 (≈ 16.1 µM) | 25 (≈ 64.5 µM) | 6.25 (≈ 16.1 µM) | 6.25 (≈ 16.1 µM) | 12.5 (≈ 32.2 µM) | inhibition zone (IZ) [3]: 19 mm; inhibition zone (IZ) [7]: 28 mm; inhibition zone (IZ) [17]: 22 mm; inhibition zone (IZ) [18]: 25 mm
3 | Cc1cc(OCc2nnc(-c3cc(F)c(Cl)cc3Cl)o2)ccc1Cl | > 100 | 25 (≈ 64.5 µM) |  | 10 | 50 (≈ 129 µM) | > 100 | > 100 | > 100 | 12.5 (≈ 32.2 µM) | 25 (≈ 64.5 µM) | 15 | 50 (≈ 129 µM) | 12 | 50 (≈ 129 µM) | 25 (≈ 64.5 µM) | > 100 | > 100 | > 100 | > 100 | 100 (≈ 258 µM) | inhibition zone (IZ) [3]: 10 mm; Activity [4]: >100 µg/mL; Activity [7]: >100 µg/mL; Activity [17]: >100 µg/mL; inhibition zone (IZ) [18]: 8 mm
4 | Cc1ccc(OCc2nnc(-c3cc(-c4cc(F)c(Cl)cc4Cl)nc4ccccc34)o2)cc1 | 25 (≈ 52 µM) | 12.5 (≈ 26 µM) | 8 | 15 | 100 (≈ 208 µM) | > 100 | > 100 | 6.25 (≈ 13 µM) | 25 (≈ 52 µM) | 12.5 (≈ 26 µM) | 10 | > 100 | 15 | 25 (≈ 52 µM) | > 100 | 12.5 (≈ 26 µM) | 6.25 (≈ 13 µM) | 50 (≈ 104 µM) | 25 (≈ 52 µM) | 50 (≈ 104 µM) | inhibition zone (IZ) [3]: 15 mm; Activity [7]: >100 µg/mL; inhibition zone (IZ) [17]: 17 mm; Activity [18]: >100 µg/mL
5 | Cc1ccccc1OCc1nnc(-c2cc(F)c(Cl)cc2Cl)o1 | 6.25 (≈ 17.7 µM) | 6.25 (≈ 17.7 µM) | 28 | 19 | 25 (≈ 70.8 µM) | 25 (≈ 70.8 µM) | 12.5 (≈ 35.4 µM) | > 100 | 6.25 (≈ 17.7 µM) | 25 (≈ 70.8 µM) | 27 | 100 (≈ 283 µM) | 16 | 100 (≈ 283 µM) | 25 (≈ 70.8 µM) | 12.5 (≈ 35.4 µM) | > 100 | 6.25 (≈ 17.7 µM) | 50 (≈ 142 µM) | 25 (≈ 70.8 µM) | inhibition zone (IZ) [3]: 8 mm; inhibition zone (IZ) [7]: 15 mm; Activity [17]: >100 µg/mL; inhibition zone (IZ) [18]: 10 mm
6 | Cc1ccccc1OCc1nnc(-c2cc(-c3cc(F)c(Cl)cc3Cl)nc3ccccc23)o1 | > 100 | 12.5 (≈ 26 µM) |  | 12 | 25 (≈ 52 µM) | 25 (≈ 52 µM) | 6.25 (≈ 13 µM) | 6.25 (≈ 13 µM) | 12.5 (≈ 26 µM) | > 100 | 12 | > 100 |  | > 100 | > 100 | > 100 | 12.5 (≈ 26 µM) | > 100 | > 100 | 25 (≈ 52 µM) | Activity [3]: >100 µg/mL; Activity [4]: >100 µg/mL; inhibition zone (IZ) [7]: 25 mm; Activity [15]: >100 µg/mL; inhibition zone (IZ) [17]: 18 mm; Activity [18]: >100 µg/mL
